Experimental data from ChEMBL document CHEMBL3046951, “Volatile constituents from the leaves of Callicarpa japonica Thunb. and their antibacterial activities” (2004).

Columns and labels:
Assay type in all cases: functional
Salmonella typhimurium [1] = assay: Antimicrobial activity against Salmonella enterica subsp. enterica serovar Typhimurium ATCC 14028 assessed as growth inhibition rate at 678.64 mg/l after 72 hr by spectrophotometry; conditions: ATCC 14028, 72 h, read-out: GI
Salmonella typhimurium [2] = assay: Antimicrobial activity against Salmonella enterica subsp. enterica serovar Typhimurium ATCC 14028 assessed as growth inhibition rate at 135.68 mg/l after 72 hr by spectrophotometry; conditions: ATCC 14028, 72 h, read-out: GI
Method in brief: (§1)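 Salmonella Typhimurium ATCC 14028 grown in nutrient broth at 30 °C, precultured 24 h, then subcultured 1:100 for 18 h before testing. Single volatile compounds (>95% pure) were added. OD was read every 24 h over 72 h in a Bioscreen C, with 10% Tween 80 as the comparison control.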

Salmonella typhimurium [3] = assay: Antimicrobial activity against Salmonella enterica subsp. enterica serovar Typhimurium ATCC 14028 assessed as growth inhibition rate at 67.88 mg/l after 72 hr by spectrophotometry; conditions: ATCC 14028, 72 h, read-out: GI
Salmonella typhimurium [4] = assay: Antimicrobial activity against Salmonella enterica subsp. enterica serovar Typhimurium ATCC 14028 assessed as growth inhibition rate at 25.52 mg/l after 72 hr by spectrophotometry; conditions: ATCC 14028, 72 h, read-out: GI; method in brief: as §1
Salmonella typhimurium [5] = assay: Antimicrobial activity against Salmonella enterica subsp. enterica serovar Typhimurium ATCC 14028 assessed as growth inhibition rate at 12.48 mg/l after 72 hr by spectrophotometry; conditions: ATCC 14028, 72 h, read-out: GI; method in brief: as §1
Bacillus cereus [6] = assay: Antimicrobial activity against Bacillus cereus ATCC 11778 assessed as growth inhibition rate at 678.64 mg/l after 72 hr by spectrophotometry; conditions: ATCC 11778, 72 h, read-out: GI
Method in brief: (§2)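 Pure volatile compounds (purity >95%; one at 90%) were tested against B. cereus ATCC 11778. The strain was grown at 30 °C in nutrient broth for 24 h, then subcultured for 18 h. Optical density was read in a Bioscreen C every 24 h for 72 h, with 10% Tween 80 as the control.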

Bacillus cereus [7] = assay: Antimicrobial activity against Bacillus cereus ATCC 11778 assessed as growth inhibition rate at 135.68 mg/l after 72 hr by spectrophotometry; conditions: ATCC 11778, 72 h, read-out: GI; method in brief: as §2
Bacillus cereus [8] = assay: Antimicrobial activity against Bacillus cereus ATCC 11778 assessed as growth inhibition rate at 67.88 mg/l after 72 hr by spectrophotometry; conditions: ATCC 11778, 72 h, read-out: GI; method in brief: as §2
Bacillus cereus [9] = assay: Antimicrobial activity against Bacillus cereus ATCC 11778 assessed as growth inhibition rate at 25.52 mg/l after 72 hr by spectrophotometry; conditions: ATCC 11778, 72 h, read-out: GI; method in brief: as §2
Bacillus cereus [10] = assay: Antimicrobial activity against Bacillus cereus ATCC 11778 assessed as growth inhibition rate at 12.48 mg/l after 72 hr by spectrophotometry; conditions: ATCC 11778, 72 h, read-out: GI; method in brief: as §2
Listeria monocytogenes [11] = assay: Antimicrobial activity against Listeria monocytogenes ATCC 19111 assessed as growth inhibition rate at 339.32 mg/l after 72 hr by spectrophotometry; conditions: ATCC 19111, 72 h, read-out: GI
Method in brief: (§3)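 L. monocytogenes was grown at 30 °C in tryptic soy broth, subcultured for 18 h, and exposed to pure volatile compounds (>95% purity). Growth was followed by Bioscreen C optical density every 24 h for 72 h against a 10% Tween 80 control.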

Escherichia coli [12] = assay: Antimicrobial activity against Escherichia coli O157:H7 ATCC 43894 assessed as growth inhibition rate at 678.64 mg/l after 72 hr by spectrophotometry; conditions: O157:H7 ATCC 43894, 72 h, read-out: GI
Method in brief: (§4)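 Authentic volatiles (>95% purity; 2,4-heptadienal 90%) tested against 18 h subcultures. Growth media: E. coli O157:H7 and S. aureus in tryptic soy broth at 37 °C; L. monocytogenes in tryptic soy broth at 30 °C; V. parahaemolyticus in tryptic soy broth + 3% NaCl at 37 °C; S. typhimurium in nutrient broth at 30 °C. Bioscreen C OD every 24 h for 72 h versus 10% Tween 80 control.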

Escherichia coli [13] = assay: Antimicrobial activity against Escherichia coli O157:H7 ATCC 43894 assessed as growth inhibition rate at 135.68 mg/l after 72 hr by spectrophotometry; conditions: O157:H7 ATCC 43894, 72 h, read-out: GI
Escherichia coli [14] = assay: Antimicrobial activity against Escherichia coli O157:H7 ATCC 43894 assessed as growth inhibition rate at 67.88 mg/l after 72 hr by spectrophotometry; conditions: O157:H7 ATCC 43894, 72 h, read-out: GI; method in brief: as §4
Escherichia coli [15] = assay: Antimicrobial activity against Escherichia coli O157:H7 ATCC 43894 assessed as growth inhibition rate at 25.52 mg/l after 72 hr by spectrophotometry; conditions: O157:H7 ATCC 43894, 72 h, read-out: GI
Escherichia coli [16] = assay: Antimicrobial activity against Escherichia coli O157:H7 ATCC 43894 assessed as growth inhibition rate at 12.48 mg/l after 72 hr by spectrophotometry; conditions: O157:H7 ATCC 43894, 72 h, read-out: GI
Staphylococcus aureus [17] = assay: Antimicrobial activity against Staphylococcus aureus ATCC 25923 assessed as growth inhibition rate at 678.64 mg/l after 72 hr by spectrophotometry; conditions: ATCC 25923, 72 h, read-out: GI
Staphylococcus aureus [18] = assay: Antimicrobial activity against Staphylococcus aureus ATCC 25923 assessed as growth inhibition rate at 135.68 mg/l after 72 hr by spectrophotometry; conditions: ATCC 25923, 72 h, read-out: GI
Staphylococcus aureus [19] = assay: Antimicrobial activity against Staphylococcus aureus ATCC 25923 assessed as growth inhibition rate at 67.88 mg/l after 72 hr by spectrophotometry; conditions: ATCC 25923, 72 h, read-out: GI
Staphylococcus aureus [20] = assay: Antimicrobial activity against Staphylococcus aureus ATCC 25923 assessed as growth inhibition rate at 25.52 mg/l after 72 hr by spectrophotometry; conditions: ATCC 25923, 72 h, read-out: GI
Staphylococcus aureus [21] = assay: Antimicrobial activity against Staphylococcus aureus ATCC 25923 assessed as growth inhibition rate at 12.48 mg/l after 72 hr by spectrophotometry; conditions: ATCC 25923, 72 h, read-out: GI
Vibrio parahaemolyticus [22] = assay: Antimicrobial activity against Vibrio parahaemolyticus ATCC 33844 assessed as growth inhibition rate at 339.32 mg/l after 72 hr by spectrophotometry; conditions: ATCC 33844, 72 h, read-out: GI
Salmonella typhimurium [23] = assay: Antimicrobial activity against Salmonella enterica subsp. enterica serovar Typhimurium ATCC 14028 assessed as growth inhibition rate at 339.32 mg/l after 72 hr by spectrophotometry; conditions: ATCC 14028, 72 h, read-out: GI; method in brief: as §1
Escherichia coli [24] = assay: Antimicrobial activity against Escherichia coli O157:H7 ATCC 43894 assessed as growth inhibition rate at 339.32 mg/l after 72 hr by spectrophotometry; conditions: O157:H7 ATCC 43894, 72 h, read-out: GI
Staphylococcus aureus [25] = assay: Antimicrobial activity against Staphylococcus aureus ATCC 25923 assessed as growth inhibition rate at 339.32 mg/l after 72 hr by spectrophotometry; conditions: ATCC 25923, 72 h, read-out: GI
Listeria monocytogenes [26] = assay: Antimicrobial activity against Listeria monocytogenes ATCC 19111 assessed as growth inhibition rate at 12.48 mg/l after 72 hr by spectrophotometry; conditions: ATCC 19111, 72 h, read-out: GI; method in brief: as §3
Vibrio parahaemolyticus [27] = assay: Antimicrobial activity against Vibrio parahaemolyticus ATCC 33844 assessed as growth inhibition rate at 12.48 mg/l after 72 hr by spectrophotometry; conditions: ATCC 33844, 72 h, read-out: GI
Listeria monocytogenes [28] = assay: Antimicrobial activity against Listeria monocytogenes ATCC 19111 assessed as growth inhibition rate at 678.64 mg/l after 72 hr by spectrophotometry; conditions: ATCC 19111, 72 h, read-out: GI
Method in brief: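 Pure volatile compounds (>95% purity) tested on Listeria monocytogenes ATCC 19111 in tryptic soy broth at 30 °C. Inoculum: 24 h culture subcultured (0.1 mL into 9.9 mL broth) and grown 18 h. Growth followed by Bioscreen C optical density every 24 h for 72 h against a 10% Tween 80 control.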

Listeria monocytogenes [29] = assay: Antimicrobial activity against Listeria monocytogenes ATCC 19111 assessed as growth inhibition rate at 135.68 mg/l after 72 hr by spectrophotometry; conditions: ATCC 19111, 72 h, read-out: GI; method in brief: as §3
Listeria monocytogenes [30] = assay: Antimicrobial activity against Listeria monocytogenes ATCC 19111 assessed as growth inhibition rate at 67.88 mg/l after 72 hr by spectrophotometry; conditions: ATCC 19111, 72 h, read-out: GI; method in brief: as §3
Listeria monocytogenes [31] = assay: Antimicrobial activity against Listeria monocytogenes ATCC 19111 assessed as growth inhibition rate at 25.52 mg/l after 72 hr by spectrophotometry; conditions: ATCC 19111, 72 h, read-out: GI; method in brief: as §3
Vibrio parahaemolyticus [32] = assay: Antimicrobial activity against Vibrio parahaemolyticus ATCC 33844 assessed as growth inhibition rate at 678.64 mg/l after 72 hr by spectrophotometry; conditions: ATCC 33844, 72 h, read-out: GI
Vibrio parahaemolyticus [33] = assay: Antimicrobial activity against Vibrio parahaemolyticus ATCC 33844 assessed as growth inhibition rate at 135.68 mg/l after 72 hr by spectrophotometry; conditions: ATCC 33844, 72 h, read-out: GI
Vibrio parahaemolyticus [34] = assay: Antimicrobial activity against Vibrio parahaemolyticus ATCC 33844 assessed as growth inhibition rate at 67.88 mg/l after 72 hr by spectrophotometry; conditions: ATCC 33844, 72 h, read-out: GI
Vibrio parahaemolyticus [35] = assay: Antimicrobial activity against Vibrio parahaemolyticus ATCC 33844 assessed as growth inhibition rate at 25.52 mg/l after 72 hr by spectrophotometry; conditions: ATCC 33844, 72 h, read-out: GI
Bacillus cereus [36] = assay: Antimicrobial activity against Bacillus cereus ATCC 11778 assessed as growth inhibition rate at 339.32 mg/l after 72 hr by spectrophotometry; conditions: ATCC 11778, 72 h, read-out: GI; method in brief: as §2

For `C=C[C@H](O)CCCCC`, the inhibition of growth at 678.64 µg/mL (Salmonella typhimurium [1]) was 98.4%, the inhibition of growth at 135.68 µg/mL (Salmonella typhimurium [2]) was 25.4% and the inhibition of growth at 67.88 µg/mL (Salmonella typhimurium [3]) was 17.7%. The inhibition of growth at 25.52 µg/mL (Salmonella typhimurium [4]) was 16.7%, the inhibition of growth at 12.48 µg/mL (Salmonella typhimurium [5]) was 18.2% and the inhibition of growth at 678.64 µg/mL (Bacillus cereus [6]) was 90.8%. It also gave an inhibition of growth at 135.68 µg/mL (Bacillus cereus [7]) of 7.6%, an inhibition of growth at 67.88 µg/mL (Bacillus cereus [8]) of 4.2% and an inhibition of growth at 25.52 µg/mL (Bacillus cereus [9]) of 0%. The inhibition of growth at 12.48 µg/mL (Bacillus cereus [10]) was 0%, the inhibition of growth at 339.32 µg/mL (Listeria monocytogenes [11]) was 27.3% and the inhibition of growth at 678.64 µg/mL (Escherichia coli [12]) was 96.5%. For the same molecule, the inhibition of growth at 135.68 µg/mL (Escherichia coli [13]) was 8.9%, the inhibition of growth at 67.88 µg/mL (Escherichia coli [14]) was 7.9% and the inhibition of growth at 25.52 µg/mL (Escherichia coli [15]) was 6.3%. For the same molecule, the inhibition of growth at 12.48 µg/mL (Escherichia coli [16]) was 8.3%, the inhibition of growth at 678.64 µg/mL (Staphylococcus aureus [17]) was 80.6% and the inhibition of growth at 135.68 µg/mL (Staphylococcus aureus [18]) was 8.7%. For the same molecule, the inhibition of growth at 67.88 µg/mL (Staphylococcus aureus [19]) was 5.7%, the inhibition of growth at 25.52 µg/mL (Staphylococcus aureus [20]) was 6.6% and the inhibition of growth at 12.48 µg/mL (Staphylococcus aureus [21]) was 3.6%. It also gave an inhibition of growth at 339.32 µg/mL (Vibrio parahaemolyticus [22]) of 90.4%, an inhibition of growth at 339.32 µg/mL (Salmonella typhimurium [23]) of 79.1% and an inhibition of growth at 339.32 µg/mL (Escherichia coli [24]) of 87.2%. The inhibition of growth at 339.32 µg/mL (Staphylococcus aureus [25]) was 50.2%, the inhibition of growth at 12.48 µg/mL (Listeria monocytogenes [26]) was 5.4% and the inhibition of growth at 12.48 µg/mL (Vibrio parahaemolyticus [27]) was 11.1%. The inhibition of growth at 678.64 µg/mL (Listeria monocytogenes [28]) was 39.8%, the inhibition of growth at 135.68 µg/mL (Listeria monocytogenes [29]) was 8.2% and the inhibition of growth at 67.88 µg/mL (Listeria monocytogenes [30]) was 5%. For the same molecule, the inhibition of growth at 25.52 µg/mL (Listeria monocytogenes [31]) was 6.7%, the inhibition of growth at 678.64 µg/mL (Vibrio parahaemolyticus [32]) was 98.8% and the inhibition of growth at 135.68 µg/mL (Vibrio parahaemolyticus [33]) was 21.5%. It also gave an inhibition of growth at 67.88 µg/mL (Vibrio parahaemolyticus [34]) of 13.5%, an inhibition of growth at 25.52 µg/mL (Vibrio parahaemolyticus [35]) of 14.3% and an inhibition of growth at 339.32 µg/mL (Bacillus cereus [36]) of 54.6%.
